Assay outcomes deposited in PubChem BioAssay by Broad Institute.
In the library only some 5.8% were active in any assay of this set; here they are far more common.
GASC1 inh: inhibitors of human demethylase GASC-1 KDM4C. Q9H3R0. GST-KDM4C 2-372, H3K9me3 peptide, LANCE TR-FRET. inhibition, % at 12.5 µM. 96,000 compounds, 0.15% hits;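 active means mean replicate inhibition above about 25%, with at least 55% of replicates also reaching it, limit read from the data, passing the limit was not always enough; inconclusive means only one of those two conditions met; inactive means neither condition met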
Target sequence (Q9H3R0 2-372 limits assumed): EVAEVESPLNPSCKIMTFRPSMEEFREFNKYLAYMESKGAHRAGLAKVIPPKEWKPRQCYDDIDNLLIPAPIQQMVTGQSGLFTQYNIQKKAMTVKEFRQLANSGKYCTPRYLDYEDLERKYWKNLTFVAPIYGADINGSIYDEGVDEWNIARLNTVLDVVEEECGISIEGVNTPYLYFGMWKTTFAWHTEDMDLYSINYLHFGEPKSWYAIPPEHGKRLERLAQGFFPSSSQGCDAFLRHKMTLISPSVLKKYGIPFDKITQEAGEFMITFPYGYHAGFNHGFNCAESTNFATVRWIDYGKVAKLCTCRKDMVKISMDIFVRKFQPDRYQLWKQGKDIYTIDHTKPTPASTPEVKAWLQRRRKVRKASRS
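Material: N-terminal GST-fused human GASC-1 (KDM4C) fragment, residues 2-372. Input: 10 nM enzyme. Incubation: enzyme reaction 30 min, then detection 60 min, both room temperature. Doses: one test concentration per compound. Read-out basis: inhibition from TR-FRET ratio decrease. Detection: LANCE TR-FRET, excitation 340 nm, emissions 618 and 671 nm.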
T cruzi growth-1: blocks T. cruzi growth in NIH3T3 culture. T. cruzi beta-gal in NIH3T3, GalScreen luminescence, 90 h. inhibition, % at 8.34 µM. AID 624255. 77,000 compounds, 5.9% hits;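 active means mean inhibition above about 93%, with at least 55% of replicates each passing it, limit read from the data, passing the limit was not always enough; inconclusive means only one of those two conditions holds; inactive means neither condition holds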
IDH1 R132H inh: blocks human IDH1 R132H reductase activity; diaphorase/resazurin fluorescence, 60 min; inhibition, % at 10 µM; 70,000 compounds, 0.18% hits; in the data active means inhibition above about 34%; inconclusive means no clear call, values can overlap the other calls; inactive means below about 11%;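 further: 0% = DMSO and 100% = no enzyme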
Pf Dd2 growth: blocks growth of Plasmodium falciparum Dd2 parasites. P. falciparum Dd2 growth, SYBR Green, 72 h; stronger effect = lower value. activity change, % at 10 µM. 94,000 compounds, 2.3% hits. AID 1159554; in the data active means activity change below about -80%; inconclusive means no clear call, values can overlap the other calls
T cruzi growth-2: Trypanosoma cruzi proliferation inhibition; inhibition, % at 8.35 µM; T. cruzi beta-gal in NIH3T3, GalScreen luminescence, 90 h; shares compounds with T cruzi growth-1; 5,600 compounds, 72% hits;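 active means mean replicate inhibition above about 95% and at least 55% of replicates individually reaching it, limit read from the data; inconclusive means only one of the two criteria is met; inactive means neither criterion is met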
T cruzi growth-3: Trypanosoma cruzi proliferation inhibition. shares compounds with T cruzi growth-1. T. cruzi beta-gal in NIH3T3, GalScreen luminescence, 90 h. inhibition, % at 2.09 µM. 5,600 compounds, 21% hits;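 active means mean inhibition above about 95%, with at least 55% of replicates also reaching it, limit read from the data; inconclusive means meets just one of the two conditions; inactive means meets neither condition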;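 further: plate controls were neutral control median for no effect and positive control median for full effect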
NIH3T3 tox: NIH/3T3 (mouse) viability loss; shares compounds with T cruzi growth-1; NIH/3T3 viability, CellTiter-Glo ATP luminescence, 90 h; cytotoxicity (signal decrease), % at 8.35 µM; 5,600 compounds, 14% hits; AID 651742;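 active means mean signal decrease across replicates above about 35% based on untreated-well scatter, with enough replicates individually passing, limit read from the data; inconclusive means no rule stated though some were filed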;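 further: 0% = median of neutral control wells and 100% = median of positive control wells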
3T3 cytotox 2: kills mouse NIH/3T3 fibroblasts. NIH/3T3 viability, CellTiter-Glo ATP luminescence, 90 h. shares compounds with T cruzi growth-1. AID 651744. 5,600 compounds, 56% hits. inhibition, % at 24.9 µM;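 active means mean loss of cell viability signal at or above a set limit, and enough replicates individually reaching it; inconclusive means meets only the mean limit or only the replicate share; inactive means meets neither condition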;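 further: 0% = median of neutral control wells and 100% = median of positive control wells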
Active calls of the source: *; ? = inconclusive; . = not tested or not shown; ! = not confirmed by another sample.

SMILES	GASC1 inh	T cruzi growth-1	IDH1 R132H inh	Pf Dd2 growth	T cruzi growth-2	T cruzi growth-3	NIH3T3 tox	3T3 cytotox 2
COc1ccc(S(=O)(=O)N(CC(N)=O)c2ccc(F)cc2)cc1	.	.	-0.3	.	.	.	.	.
C[C@@H]1CN([C@H](C)CO)C(=O)CCCn2cc(nn2)CO[C@H]1CN(C)C(=O)c1ccc2ccn(C)c2c1	0.2	?	-1.0	0.6	-1.4	-6.0	-14.6	-16.9
C[C@@H]1CN([C@H](C)CO)C(=O)c2cccc(NC(=O)Nc3ccc(C(F)(F)F)cc3)c2O[C@@H]1CN(C)S(=O)(=O)c1ccc(Cl)cc1	.	107.9*	-0.3	-37.3	102.8*	107.0*	34.0	104.6*
CCn1c(SCC(=O)Nc2cccc(C)c2C)nnc1-c1cccs1	.	.	-0.9	.	.	.	.	.
Cc1ccc2c(c1)NC(C(F)(F)F)(C(F)(F)F)NC2=O	.	.	-0.2	.	.	.	.	.
CN1C(=O)c2cc(NC(=O)c3cccc(Cl)c3)ccc2OC[C@H]2O[C@H](CC(=O)NC3CCCCC3)CC[C@H]21	1.2	82.0	.	-22.9	.	.	.	.
C[C@H](CO)N1C[C@H](C)[C@@H](CN(C)S(=O)(=O)c2ccc(F)cc2)Oc2c(NC(=O)Nc3ccc(C(F)(F)F)cc3)cccc2C1=O	-1.2	.	-1.3	11.5	.	.	.	.
Cc1ccc2c(c1)c1nc3ccccc3nc1n2CC(=O)N(c1ccccc1)C(C)C	.	.	-0.3	.	.	.	.	.
C/C=C/c1ccc2c(c1)O[C@H](CN(C)S(=O)(=O)c1ccccc1OC)[C@@H](C)CN([C@H](C)CO)S2(=O)=O	-2.0	116.5*	-6.3	-55.7	106.2*	86.4	39.1*	?
O=S(=O)(c1ccccc1)N1CCCCN2[C@H](CO)[C@@H](c3ccc(C#Cc4ccccc4)cc3)[C@@H]2C1	.	82.9	.	18.6	.	.	.	.
CC(C)C#Cc1ccc2c(c1)O[C@@H](CN(C)Cc1ccncc1)[C@@H](C)CN([C@H](C)CO)S2(=O)=O	-1.7	106.6*	-0.7	-10.4	93.6	85.3	16.5	?
O=S(=O)(Cc1ccccc1)N1CCCCN2[C@H](CO)[C@@H](c3ccc(-c4cncnc4)cc3)[C@@H]2C1	-1.0	64.9	.	-8.9	.	.	.	.
C[C@H](CO)N1C[C@H](C)[C@@H](CN(C)Cc2ccc(Cl)c(Cl)c2)OCCCC[C@H](C)Oc2ccc(NS(=O)(=O)c3cccs3)cc2C1=O	-0.9	?	.	-19.6	85.0	107.2*	11.1	104.0*
Cc1cc(C(=O)Nc2cccc3c2O[C@H](CN(C)C)[C@@H](C)CN([C@@H](C)CO)C3=O)n(C)n1	0.4	101.4*	.	10.2	10.2	24.1	-1.1	4.6
C[C@H](CO)N1C[C@H](C)[C@@H](CN(C)C(=O)Nc2ccccc2)OCc2cn(nn2)CCCC1=O	-0.4	127.4*!	1.5	8.2	-24.8	-13.9	-9.6	-0.6
COC(=O)c1cccc(NC(=O)CN(c2cccc(F)c2)S(C)(=O)=O)c1C	.	.	0.0	.	.	.	.	.
CC(C)CC#Cc1cnc2c(c1)C(=O)N([C@H](C)CO)C[C@@H](C)[C@H](CN(C)Cc1ccccc1F)O2	1.2	?	-0.7	-45.7	106.2*	58.3	16.7	76.2*
O=C(CN1C(=O)c2ccccc2C1=O)Nc1ccc(S(=O)(=O)N2CCCCCC2)cc1	.	.	-0.1	.	.	.	.	.
COc1ccc(S(=O)(=O)Nc2ccc3c(c2)C(=O)N([C@@H](C)CO)C[C@@H](C)[C@H](CN(C)S(=O)(=O)c2ccc(F)cc2)OCCCC[C@@H](C)O3)cc1	10.0	107.6*	1.3	-12.4	114.1*	64.8	10.8	22.9
O=C(COc1ccc(I)cc1)Nc1cc(C(=O)O)cc(C(=O)O)c1	.	.	0.4	.	.	.	.	.
COc1ccccc1C#Cc1ccc([C@H]2[C@H](CO)N3CCCCN(C(=O)C4CCCC4)C[C@@H]23)cc1	.	106.7*	.	-37.6	106.1*	106.5*	42.8*	105.4*
O=C(NC1CCCC1)N1CCCCN2[C@@H](CO)[C@H](c3ccc(-c4ccccc4)cc3)[C@@H]2C1	-1.2	113.1*	.	0.6	95.2*	43.5	3.5	94.6*
COc1ccc(S(=O)(=O)N(C)C[C@H]2OCCCC[C@@H](C)Oc3ccc(NC(=O)Nc4ccccc4)cc3C(=O)N([C@H](C)CO)C[C@@H]2C)cc1	0.2	-53.2	.	-8.9	.	.	.	.
CCOC(=O)c1c(NC(=O)COc2ccc(Cl)cc2C)sc2c1CCC2	.	.	0.4	.	.	.	.	.
CCN(C[C@H]1N[C@@H](CO)[C@@H]1c1ccc(C2=CCCC2)cc1)C(=O)c1ccncc1	-1.0	105.1*	.	-34.1	98.0*	0.2	-11.5	55.0*
SMILES	GASC1 inh	T cruzi growth-1	IDH1 R132H inh	Pf Dd2 growth	T cruzi growth-2	T cruzi growth-3	NIH3T3 tox	3T3 cytotox 2
C[C@H]1CN([C@@H](C)CO)C(=O)Cc2cc(NC(=O)c3ccncc3)ccc2O[C@H]1CN(C)Cc1ccc(C(=O)Nc2ccccc2N)cc1	0.6	78.2	.	-45.2	.	.	.	.
O=C(O)CCNS(=O)(=O)c1cccc(F)c1	.	.	0.2	.	.	.	.	.
C[C@@H]1CN([C@@H](C)CO)C(=O)c2cc(N(C)C)ccc2O[C@@H](C)CCCCO[C@H]1CN(C)Cc1ccccc1	0.0	99.3*	-1.3	-17.3	100.5*	71.1	14.5	-0.1
OC[C@H]1[C@H](c2ccc(/C=C/c3ccccc3)cc2)[C@@H]2CN(Cc3ccncc3)CCCCN12	4.4	?	.	-62.2	109.6*	51.3	?	103.9*
CN1CCCCN2[C@H](CO)[C@H](c3ccc(-c4cccnc4)cc3)[C@@H]2C1	-0.2	?	.	-64.2	75.7	32.5	2.0	-12.6
C[C@@H]1CCCCO[C@@H](CN(C)C(=O)Nc2ccc3c(c2)OCO3)[C@H](C)CN([C@H](C)CO)C(=O)c2cc(NS(=O)(=O)c3ccc(Cl)cc3)ccc2O1	-0.5	?	.	-28.8	101.4*	62.3	-17.9	6.0
COC(=O)c1ccccc1NC(=O)c1cccc(NC(=O)COc2cc(C)c(Cl)c(C)c2)c1C	.	.	0.2	.	.	.	.	.
C[C@H]1CN([C@@H](C)CO)S(=O)(=O)c2ccc(C#CCN(C)C)cc2O[C@H]1CN(C)Cc1ccc2c(c1)OCO2	5.9	103.5*	2.6	-67.8	101.0*	52.8	12.7	25.7*
CCn1c(SCC(=O)Nc2cccc(SC)c2)nnc1-c1ccc(Cl)cc1	.	.	0.0	.	.	.	.	.
Cc1ccc(S(=O)(=O)Nc2ccc3c(c2)C(=O)N([C@@H](C)CO)C[C@H](C)[C@@H](CN(C)Cc2ccc4c(c2)OCO4)OCCCC[C@@H](C)O3)cc1	-3.0	97.7*	.	-80.8*	102.4*	54.6	24.9	105.2*
